Laboratory results as given in ChEMBL document CHEMBL1151252, “New lamellarin alkaloids from the Indian ascidian Didemnum obscurum and their antioxidant properties” (J Nat Prod, 2004).

How the values were obtained:
[1] = DPPH radical scavenging activity assessed as ratio of IC50 for trolox to IC50 for test compound; type: functional
How it was run: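 TEAC is the ratio of Trolox IC50 to sample IC50. Both come from the same HPLC DPPH scavenging assay: 250 μM final DPPH, 20 min in the dark at room temperature, reversed-phase HPLC with diode-array detection. Each IC50 is derived by linear regression from at least five concentrations in triplicate.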

[2] = test system: Radical scavenging activity; test: Antioxidant activity assessed as DPPH radical scavenging activity by HPLC; type: functional
How it was run: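 In the HPLC DPPH assay, test material in methanol or DMSO is mixed 1:1 with methanolic DPPH (final 250 μM) and held in the dark for 20 min at room temperature, then filtered and run on reversed-phase HPLC with diode-array detection. IC50 is obtained by linear regression over at least five concentrations, each in triplicate.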

IC50 [2] | SMILES | Ratio IC50 [1]
63.6 µM | Cc1c(C)c2c(c(C)c1O)CC[C@@](C)(CCC[C@H](C)CCC[C@H](C)CCCC(C)C)O2 [ALPHA-TOCOPHEROL] | 1.07
52.7 µM | CC(C)(Sc1cc(C(C)(C)C)c(O)c(C(C)(C)C)c1)Sc1cc(C(C)(C)C)c(O)c(C(C)(C)C)c1 [PROBUCOL] | 1.29
67.8 µM | Cc1c(C)c2c(c(C)c1O)CCC(C)(C(=O)O)O2 (stereo unspecified) [TROLOX] | 1
